Tests used:
[1] = target: Human immunodeficiency virus type 1 reverse transcriptase (Human immunodeficiency virus 1) (UniProt Q72547); assay: Inhibitory activity against HIV-1 reverse transcriptase (wild type) at 10 uM dose
Procedure, shortened: (§1)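 Recombinant HIV-1 RT homodimers (wild type or P236L mutant) were tested with compound at a single 10 µM concentration and reported as % inhibition. Reactions ran at 28 °C for 10 min and were stopped with 10% trichloroacetic acid. Acid-precipitated product was collected on glass fibre filters and counted for radioactivity.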

[2] = tested on: Human immunodeficiency virus type 1 reverse transcriptase (Human immunodeficiency virus 1), Q72547 [P236L]; assay: Inhibitory activity against HIV-1 reverse transcriptase (P236L) at 10 uM dose; procedure, shortened: as §1
[3] = tested on: MT4; assay: Concentration of drug that inhibited p24 production by 90% in infected MT-4 cells against HIV-1-WT; format: functional; settings: Homo sapiens
[4] = target: T1, Human immunodeficiency virus type 1 reverse transcriptase (Human immunodeficiency virus 1, UniProt Q72547); assay: Inhibition of HIV-1 reverse transcriptase (wild type)
Procedure, shortened: (§2)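 Wild-type HIV-1 RT homodimer run at 28 °C for 10 min. The reaction is stopped with 10% (v/v) trichloroacetic acid, and the acid-precipitated product is collected on glass fiber filters and counted for radioactivity. Compounds are screened as % inhibition at 10 µM, and IC50 values are determined from eight drug concentrations.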

[5] = target: Human immunodeficiency virus type 1 reverse transcriptase (Human immunodeficiency virus 1, UniProt Q72547, P236L); assay: Inhibition of HIV-1 reverse transcriptase (P236L)
Procedure, shortened: (§3)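 HIV-1 RT homodimers (wild type or P236L) were assayed by radiolabel incorporation at 28 °C for 10 min and stopped with 10% trichloroacetic acid. Acid-insoluble product was filter-captured and counted. IC50 was derived from inhibition measured at eight drug concentrations.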

[6] = tested on: MT4; assay: Concentration of drug that inhibited p24 production by 90% in infected MT-4 cells against HIV-1MF-DLV; format: functional; settings: Homo sapiens
[7] = tested on: MT4; assay: concentration of drug that inhibited p24 production by 90% in infected MT-4 cells against HIV-1-WT; format: functional; settings: Homo sapiens
[8] = tested on: MT4; assay: concentration of drug that inhibited p24 production by 90% in infected MT-4 cells against HIV-1MF-DLV; format: functional; settings: Homo sapiens
[9] = target: T1, Human immunodeficiency virus type 1 reverse transcriptase; assay: inhibitory activity against HIV-1 reverse transcriptase (wild type; procedure, shortened: as §2
[10] = target: Human immunodeficiency virus type 1 reverse transcriptase (Human immunodeficiency virus 1) (UniProt Q72547); assay: inhibitory activity against HIV-1 reverse transcriptase (wild type) at 10 uM dose (IC50 determined in 8 drug concentrations); procedure, shortened: as §3
[11] = tested on: Human immunodeficiency virus type 1 reverse transcriptase (Human immunodeficiency virus 1), Q72547 [P236L]; assay: inhibitory activity against HIV-1 reverse transcriptase (P236L) at 10 uM dose (IC50 determined in 8 drug concentrations); procedure, shortened: as §3
[12] = target: Human immunodeficiency virus type 1 reverse transcriptase (Human immunodeficiency virus 1) (UniProt Q72547); assay: inhibitory activity against HIV-1 reverse transcriptase (wild type) at 10 uM dose; procedure, shortened: as §1

Row | Structure (SMILES) | inhibition [1] | inhibition [2] | also measured
1 | Nc1cc(Cl)nc(OCc2ccc3ccccc3c2)n1 | 63% | 80% | 
2 | COc1ccc(CSc2nc(N)cc(Cl)n2)cc1 | 25% | 63% | 
3 | CCOC(=O)c1cc(N)nc(SCc2ccc3ccccc3c2)n1 | 17% | 24% | 
4 | Nc1cc(Cl)nc(SCc2cccc(F)c2)n1 |  | 79% | 
5 | Nc1cc(Cl)nc(S(=O)(=O)Cc2cccc(Br)c2)n1 |  | 14% | 
6 | Cc1cccc(COc2nc(N)cc(Cl)n2)c1 | 25% | 72% | 
7 | Nc1cc(Cl)nc(SCC(=O)O)n1 | 0% | 0% | 
8 | COc1cccc(CSc2nc(N)cc(Cl)n2)c1 | 70% | 97% | IC90 [3]: 270 nM; IC50 [4]: 980 nM; IC50 [5]: 160 nM; IC90 [6]: 3210 nM
9 | Nc1cc(Cl)nc(OCc2ccccc2)n1 | 1% | 44% | 
10 | CCNC(=O)/C=C/CSc1nc(N)cc(Cl)n1 | 40% | 55% | 
11 | Nc1cc(Cl)nc(SCc2cccc(I)c2)n1 |  | 89% | 
12 | Nc1cc(C(F)(F)F)nc(SCc2ccc3ccccc3c2)n1 | 94% | 94% | IC50 [4]: 290 nM; IC50 [5]: 430 nM
13 | Nc1cc(Cl)nc(SCc2cccc(Br)c2)n1 | 94% | 97% | IC50 [4]: 760 nM; IC50 [5]: 140 nM; IC90 [7]: 350 nM; IC90 [8]: 4520 nM
14 | CC1(C)CCC(C)(C)c2cc(CSc3nc(N)cc(Cl)n3)ccc21 | 7% | 23% | 
15 | COC(=O)c1cccc(CSc2nc(N)cc(Cl)n2)c1 | 93% | 94% | IC50 [4]: 330 nM; IC50 [5]: 230 nM
16 | Nc1cc(N2CCCC2)nc(SCc2ccccc2)n1 | 3% | 0% | 
17 | Clc1ccnc(SCc2ccc3ccccc3c2)n1 | 61% | 86% | 
18 | Cc1cc(N)nc(SCc2ccccc2)n1 | 0% | 4% | 
19 | Cc1ccccc1CSc1nc(N)cc(Cl)n1 | 2% | 0% | 
20 | Nc1cc(Cl)nc(SCc2cccc(Cl)c2)n1 |  | 65% | 
21 | Clc1cc(-c2ccccc2)nc(SCc2ccc3ccccc3c2)n1 |  | 5% | 
22 | Nc1cc(Cl)nc(NCc2ccc3ccccc3c2)n1 | 9% | 17% | 

Row | Structure (SMILES) | inhibition [1] | inhibition [2] | also measured
23 | Nc1cc(Cl)nc(SCc2cccc(C(F)(F)F)c2)n1 | 80% | 91% | 
24 | Nc1cc(Cl)nc(SCc2ccc3c(c2)OCO3)n1 | 82% | 95% | 
25 | COC(=O)c1ccc(CSc2nc(N)cc(Cl)n2)cc1 | 6% | 15% | 
26 | CCCCCCCCCSc1nc(N)cc(Cl)n1 | 0% | 0% | 
27 | Nc1cc(Cl)nc(SCc2cc(Cl)cc(Cl)c2)n1 |  | 65% | 
28 | Nc1cc(Cl)nc(SCc2cc3c(cc2Cl)OCO3)n1 | 98% | 99% | IC50 [5]: 16 nM; IC50 [9]: 85 nM
29 | Nc1cc(Cl)nc(SCC2=CCCc3ccccc32)n1 | 47% | 88% | IC50 [4]: 16000 nM; IC50 [5]: 600 nM
30 | CC(C)(C)c1ccc(CSc2nc(N)cc(Cl)n2)cc1 | 37% | 56% | 
31 | Nc1cc(Cl)nc([S+]([O-])Cc2ccc3ccccc3c2)n1 (stereo not given) | 45% | 75% | 
32 | Nc1cc(Cl)nc(SCc2cc(Br)cc(Br)c2)n1 |  | 73% | 
33 | Clc1cc(-n2ccnc2)nc(SCc2ccc3ccccc3c2)n1 | 12% | 17% | 
34 | Clc1cc(N2CCCCC2)nc(SCc2ccccc2)n1 | 47% | 47% | 
35 | Clc1cc(Cl)nc(SCc2ccc3ccccc3c2)n1 | 0% | 23% | 
36 | CN(C)C(=O)/C=C/CSc1nc(N)cc(Cl)n1 |  |  | inhibition [10]: 99%; IC50 [4]: 200 nM; IC50 [5]: 70 nM; inhibition [11]: 99%; IC90 [7]: 90 nM; IC90 [8]: 740 nM
37 | Nc1cc(Cl)nc(SCCc2ccccc2)n1 | 33% | 12% | 
38 | CCN(CC)C(=O)CSc1nc(N)cc(Cl)n1 | 14% | 14% | 
39 | Nc1cc(Cl)nc(SCc2cccc3ccccc23)n1 | 89% | 96% | 
40 | NNc1cc(Cl)nc(SCc2ccccc2)n1 |  | 31% | 
41 | Cc1cccc(CSc2nc(N)cc(Cl)n2)c1 |  |  | inhibition [10]: 96%; IC50 [4]: 280 nM; IC50 [5]: 50 nM; inhibition [11]: 98%; IC90 [7]: 110 nM; IC90 [8]: 1760 nM
42 | Cc1ccc(CSc2nc(N)cc(Cl)n2)cc1 | 3% | 5% | 
43 | Nc1cc(Cl)nc(OCc2cccc3ccccc23)n1 | 2% | 67% | 
44 | CCCNc1cc(Cl)nc(SCc2ccccc2)n1 | 14% | 30% | 

Row | Structure (SMILES) | inhibition [1] | inhibition [2] | also measured
45 | Clc1cc(Cl)nc(SCc2ccccc2)n1 | 19% | 25% | 
46 | Nc1cc(Cl)nc([S+]([O-])Cc2cccc(Br)c2)n1 (stereo not given) |  | 40% | 
47 | CCN(CC)C(=O)/C=C/CSc1nc(N)cc(Cl)n1 |  |  | inhibition [10]: 98%; IC50 [4]: 60 nM; IC50 [5]: 50 nM; inhibition [11]: 99%; IC90 [7]: 20 nM; IC90 [8]: 110 nM
48 | Nc1cc(Cl)nc(CCc2ccc3ccccc3c2)n1 |  | 12% | 
49 | Nc1cc(O)nc(SCc2ccc3ccccc3c2)n1 | 10% | 4% | 
50 | Nc1cc(Cl)nc(SCc2ccc3ccccc3c2)n1 |  |  | inhibition [10]: 87%; IC50 [4]: 460 nM; IC50 [5]: 150 nM; inhibition [11]: 96%; IC90 [7]: 220 nM; IC90 [8]: 2760 nM
51 | COC(=O)/C=C/CSc1nc(N)cc(Cl)n1 | 78% | 93% | IC50 [4]: 5250 nM; IC50 [5]: 930 nM
52 | Nc1cc(Cl)nc(SCc2ccc(Cl)c(Cl)c2)n1 | 80% | 94% | IC50 [4]: 490 nM; IC50 [5]: 62 nM
53 | Nc1cc(Cl)nc(SC/C=C/c2ccccc2)n1 | 96% | 98% | IC50 [4]: 190 nM; IC50 [5]: 70 nM; IC90 [7]: 150 nM; IC90 [8]: 5050 nM
54 | N#Cc1cc(N)nc(SCc2ccc3ccccc3c2)n1 | 84% | 93% | 
55 | Nc1cc(Cl)nc(SCc2ccccc2)n1 |  |  | IC50 [4]: 6660 nM; IC50 [5]: 1470 nM
56 | Nc1cc(Cl)nc(SCC2=Cc3ccccc3CC2)n1 | 71% | 87% | 
57 | CCOC(=O)CCSc1nc(N)cc(Cl)n1 | 11% | 7% | 
58 | Clc1cc(NC2CCCCC2)nc(SCc2ccccc2)n1 | 26% | 6% | 
59 | OCCCNc1cc(Cl)nc(SCc2ccccc2)n1 | 17% | 3% | 
60 | Clc1cc(N2CCCC2)nc(SCc2ccccc2)n1 | 35% | 41% | 
61 | CC(=O)Nc1cc(Cl)nc(SCc2ccc3ccccc3c2)n1 | 30% | 53% | 
62 | Nc1cc(Cl)nc(SCC2CCCCC2)n1 | 37% | 13% | 
63 | Nc1ccnc(SCc2ccc3ccccc3c2)n1 |  | 71% | inhibition [12]: 50%
64 | C/C=C/CSc1nc(N)cc(Cl)n1 | 5% | 47% | 
65 | Nc1cc(Cl)nc(SCc2ccc(-c3ccccc3)cc2)n1 | 8% | 20% | 

From ChEMBL document CHEMBL1131117, “Pyrimidine thioethers: a novel class of HIV-1 reverse transcriptase inhibitors with activity against BHAP-resistant HIV” (J Med Chem, 1998)
